In publication PMC8693849 (RSC Advances, 2021):
Values after ≈ are worked out from the molar mass of the structure shown.

Experiments:
S. aureus (ATCC 25923) = assay: Agar diffusion method, zone of inhibition; format: cell-based, Staphylococcus aureus; details: for zone of inhibition at 10 µg/mL / zone of inhibition at 15 µg/mL: Staphylococcus aureus, ATCC25923, 24 h, read-out: Diameter of zone inhibition; for Diameter of zone inhibition: S. aureus (ATCC 25923), average of triplicate
Outline: (§1)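 Bacterial strains were tested by agar diffusion on nutrient agar (peptone 5 and meat extract 3 g L⁻¹ in distilled water, pH 7.0, 2% agar, autoclaved 121 °C for 20 min). Each test compound (1 mg) was dissolved in 1 mL DMSO and made up to 10 mL with sterile water (100 μg mL⁻¹ stock). The solution was placed in the agar, and inhibition zones were measured after 24 h incubation. Values are the mean of triplicate readings.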

S. pyogenes (ATCC 19615) = assay: Agar diffusion method, zone of inhibition; format: cell-based, Streptococcus pyogenes; details: for zone of inhibition at 10 µg/mL / zone of inhibition at 15 µg/mL: Streptococcus pyogenes, ATCC19615, 24 h, read-out: Diameter of zone inhibition
[1] = tested on: P. phaseolicola (GSPB 2828); assay: Agar diffusion method, zone of inhibition; format: cell-based, Pseudomonas phaseolicola; details: for zone of inhibition at 10 µg/mL / zone of inhibition at 15 µg/mL: Pseudomonas, 24 h, read-out: Diameter of zone inhibition
Outline: as §1

C. albicans = assay: Agar diffusion method, zone of inhibition; format: cell-based, Candida albicans; details: for zone of inhibition at 10 µg/mL / zone of inhibition at 15 µg/mL: Candida albicans, 24 h, read-out: Diameter of zone inhibition; for Diameter of zone inhibition: C. albicans, average of triplicate
Outline: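 For agar diffusion against C. albicans, each test compound (1 mg) was dissolved in 1 mL DMSO and diluted to 10 mL with sterile water (100 μg mL⁻¹ stock). The solution was placed in the agar, and the inhibition zone diameter was read after 24 h. Values are the average of triplicate readings.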

[2] = tested on: K. pneumoniae (MDR clinical isolate); assay: Zone of inhibition against MDR clinical isolate; format: cell-based; details: for zone of inhibition at 15 µg/mL: Klebsiella pneumoniae, read-out: Diameter of zone inhibition; for Diameter of zone inhibition: MDR K. pneumoniae clinical isolate, 15 μg mL^−1
[3] = tested on: MRSA1 (methicillin resistant S. aureus); assay: Zone of inhibition against MDR clinical isolate; format: cell-based; details: for zone of inhibition at 15 µg/mL: Staphylococcus aureus, read-out: Diameter of zone inhibition; for Diameter of zone inhibition: MRSA1 clinical isolate, 15 μg mL^−1
[4] = tested on: MRSA1 (methicillin resistant S. aureus); assay: Minimal inhibitory concentration; format: cell-based; details: for SI (selectivity index, CC50/MIC): MRSA1 vs VERO cells; for Activity against methicillin resistant S. aureus: MDR clinical isolate
Outline: (§2)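 Broth microdilution against MDR clinical isolates: 80 μl Mueller–Hinton broth plus 20 μl tween 80 received 100 μl test compound, then two-fold serial dilution. Each well was inoculated with 100 μl of 0.5 McFarland suspension ([…]) and incubated covered at 35 ± 2 °C for 24 h. MIC is the lowest concentration inhibiting growth.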

Gram-positive bacteria = assay: Agar diffusion method; format: cell-based, S. aureus (ATCC 25923) and S. pyogenes (ATCC 19615); details: summary of Table 1
Outline: as §1

P. fluorescens (S 97) = assay: Agar diffusion method, zone of inhibition; format: cell-based, Pseudomonas fluorescens; details: for zone of inhibition at 15 µg/mL / zone of inhibition at 10 µg/mL: Pseudomonas fluorescens, 24 h, read-out: Diameter of zone inhibition; for Diameter of zone inhibition: P. fluorescens (S 97), average of triplicate
Outline: as §1

[5] = tested on: K. pneumoniae (MDR clinical isolate); assay: Minimal inhibitory concentration; format: cell-based; details: for SI (selectivity index, CC50/MIC): K. pneumoniae vs VERO cells
Outline: as §2

Gram-negative bacteria = assay: Agar diffusion method; format: cell-based, P. phaseolicola (GSPB 2828) and P. fluorescens (S 97); details: summary of Table 1
Outline: as §1

VERO cells = assay: In vitro cytotoxicity, MTT assay; format: cell-based, African Green Monkey; details: normal VERO cells, 72 h, Table 4
[6] = tested on: MRSA1 (methicillin resistant S. aureus); assay: Minimum bactericidal concentration; format: cell-based; details: MRSA; >4 = bacteriostatic

Row | Compound | zone of inhibition at 10 µg/mL (S. aureus (ATCC 25923)) | zone of inhibition at 10 µg/mL (S. pyogenes (ATCC 19615)) | zone of inhibition at 10 µg/mL [1] | zone of inhibition at 15 µg/mL [1] | zone of inhibition at 10 µg/mL (C. albicans) | zone of inhibition at 15 µg/mL (C. albicans) | zone of inhibition at 15 µg/mL [2] | zone of inhibition at 15 µg/mL [3] | SI (selectivity index, CC50/MIC) [4] | MIC ([4]; Staphylococcus aureus) | Activity against Gram-positive bacteria (Gram-positive bacteria) | zone of inhibition at 15 µg/mL (P. fluorescens (S 97)) | MIC ([5]; K. pneumoniae, Table 4) | Activity against Gram-negative bacteria (Gram-negative bacteria) | zone of inhibition at 10 µg/mL (P. fluorescens (S 97)) | further results
1 | CC(=O)C1=C(C)N2NC(C)(c3ccccc3O)N(C(Cc3c[nH]c4ccccc34)C(=O)O)C2=NC1c1ccc(Cl)cc1 (centres unmarked) [Compound 2d, 2-(6-Acetyl-5-(4-chlorophenyl)-2-(2-hydroxyphenyl)-2,7-dimethyl-1,2-dihydro-[1,2,4]triazolo[1,5-a]pyrimidin-3(5H)-yl)-3-(1H-indol-3-yl)propanoic acid] | 20 mm | 20 mm | 12 mm | 22 mm | 9 mm | 12 mm | 6 mm | 28 mm | 20 | 25 µg/mL (≈ 42.8 µM) | active |  |  |  |  | MIC ([4]; MRSA1, Table 4): 25 µg/mL (≈ 42.8 µM)
2 | CC(C(=O)O)N1c2nc(-c3ccc(Cl)cc3)c(C#N)c(=O)n2NC1c1ccccc1O (centres unmarked) [Compound 9a, 2-(5-(4-Chlorophenyl)-6-cyano-2-(2-hydroxyphenyl)-7-oxo-1,2-dihydro-[1,2,4]triazolo[1,5-a]pyrimidin-3(7H)-yl)propanoic acid] |  | 12 mm |  | 30 mm | 6 mm | 9 mm | 27 mm | 5 mm |  |  |  | 30 mm | 25 µg/mL (≈ 57.1 µM) | active |  | zone of inhibition at 15 µg/mL (S. aureus (ATCC 25923)): 26 mm; zone of inhibition at 15 µg/mL (S. pyogenes (ATCC 19615)): 27 mm; SI (selectivity index, CC50/MIC) [5]: 20
3 | 2-(5-(4-Chlorophenyl)-6-cyano-2-(2-hydroxyphenyl)-7-imino-2-methyl-1,2-dihydro-[1,2,4]triazolo[1,5-a]pyrimidin-3(7H)-yl)propanoic acid [Compound 8b] |  |  |  |  |  |  |  |  |  |  |  |  | 25 µg/mL | active |  | Diameter of zone inhibition (S. aureus (ATCC 25923); 10 μg mL^−1, 24 h): 12 mm; Diameter of zone inhibition (S. aureus (ATCC 25923); 15 μg mL^−1, 24 h): 22 mm; Diameter of zone inhibition (S. pyogenes (ATCC 19615); S. pyogenes (ATCC 19615), 15 μg mL^−1, 24 h, average of triplicate): 26 mm; Diameter of zone inhibition (C. albicans; 10 μg mL^−1, 24 h): 8 mm; Diameter of zone inhibition (C. albicans; 15 μg mL^−1, 24 h): 10 mm; Diameter of zone inhibition [2]: 27 mm; Diameter of zone inhibition [3]: 8 mm; MIC ([5]; MDR K. pneumoniae clinical isolate, Table 2): 25 µg/mL; CC50 (VERO cells): 125 µg/mL
4 | CCOC(=O)C1=C(C)N2NC(c3ccccc3O)N(C(Cc3c[nH]c4ccccc34)C(=O)O)C2=NC1c1ccc(Cl)cc1 (centres unmarked) [Compound 3c, 2-(5-(4-Chlorophenyl)-6-(ethoxycarbonyl)-2-(2-hydroxyphenyl)-7-methyl-1,2-dihydro-[1,2,4]triazolo[1,5-a]pyrimidin-3(5H)-yl)-3-(1H-indol-3-yl)propanoic acid] |  |  | 10 mm |  | 6 mm | 7 mm | 9 mm | 24 mm | 20 | 12.5 µg/mL (≈ 20.8 µM) | active | 23 mm |  |  | 8 mm | Activity against methicillin resistant S. aureus ([4]; Table 2): remarkable activity; MIC ([4]; MRSA1, Table 3): 12.5 µg/mL (≈ 20.8 µM); MIC index (MBC/MIC) [6]: > 4
5 | N#Cc1c(-c2ccc(Cl)cc2)nc2n(c1=O)NC(c1ccccc1O)N2C(Cc1c[nH]c2ccccc12)C(=O)O (centres unmarked) [Compound 9c, 2-(5-(4-Chlorophenyl)-6-cyano-2-(2-hydroxyphenyl)-7-oxo-1,2-dihydro-[1,2,4]triazolo[1,5-a]pyrimidin-3(7H)-yl)-3-(1H-indol-3-yl)propanoic acid] |  | 19 mm | 10 mm | 22 mm | 9 mm | 11 mm | 13 mm | 27 mm | 10 | 25 µg/mL (≈ 45.2 µM) | active | 20 mm |  |  | 11 mm | MIC ([4]; MRSA1, Table 4): 25 µg/mL (≈ 45.2 µM)
6 | 2-(5-(4-Chlorophenyl)-6-cyano-2-(2-hydroxyphenyl)-7-imino-1,2-dihydro-[1,2,4]triazolo[1,5-a]pyrimidin-3(7H)-yl)-3-(1H-indol-3-yl)propanoic acid [Compound 8c] |  |  |  |  |  |  |  |  |  |  | active |  |  |  |  | Diameter of zone inhibition (S. aureus (ATCC 25923); 15 μg mL^−1, 24 h): 30 mm; Diameter of zone inhibition ([1]; P. phaseolicola (GSPB 2828), 15 μg mL^−1, 24 h, average of triplicate): 24 mm; Diameter of zone inhibition (P. fluorescens (S 97); 10 μg mL^−1, 24 h): 13 mm; Diameter of zone inhibition (P. fluorescens (S 97); 15 μg mL^−1, 24 h): 23 mm; Diameter of zone inhibition (C. albicans; 10 μg mL^−1, 24 h): 8 mm; Diameter of zone inhibition (C. albicans; 15 μg mL^−1, 24 h): 11 mm; Diameter of zone inhibition [2]: 12 mm; Diameter of zone inhibition [3]: 28 mm; MIC ([4]; MRSA1 clinical isolate, Table 2): 50 µg/mL
7 | CC(C(=O)O)N1c2nc(-c3ccc(Cl)cc3)c(C#N)c(=O)n2NC1(C)c1ccccc1O (centres unmarked) [Compound 9b, 2-(5-(4-Chlorophenyl)-6-cyano-2-(2-hydroxyphenyl)-2-methyl-7-oxo-1,2-dihydro-[1,2,4]triazolo[1,5-a]pyrimidin-3(7H)-yl)propanoic acid] | 15 mm |  | 19 mm |  | 6 mm | 8 mm | 29 mm | 7 mm |  |  |  | 28 mm | 25 µg/mL (≈ 55.3 µM) | active |  | zone of inhibition at 15 µg/mL (S. aureus (ATCC 25923)): 26 mm; zone of inhibition at 15 µg/mL (S. pyogenes (ATCC 19615)): 25 mm; SI (selectivity index, CC50/MIC) [5]: 10
8 | CC1(c2ccccc2O)Nn2c(nc(-c3ccc(Cl)cc3)c(C#N)c2=O)N1C(Cc1c[nH]c2ccccc12)C(=O)O (centres unmarked) [Compound 9d, 2-(5-(4-Chlorophenyl)-6-cyano-2-(2-hydroxyphenyl)-2-methyl-7-oxo-1,2-dihydro-[1,2,4]triazolo[1,5-a]pyrimidin-3(7H)-yl)-3-(1H-indol-3-yl)propanoic acid] | 20 mm | 19 mm | 10 mm |  | 7 mm | 8 mm | 11 mm | 29 mm | 40 | 12.5 µg/mL (≈ 22 µM) | active | 23 mm |  |  | 12 mm | Activity against methicillin resistant S. aureus ([4]; Table 2): remarkable activity; MIC ([4]; MRSA1, Table 3): 12.5 µg/mL (≈ 22 µM); MIC index (MBC/MIC) [6]: > 4
